From ChEMBL document CHEMBL1759832, “Discovery of torezolid as a novel 5-hydroxymethyl-oxazolidinone antibacterial agent” (Eur J Med Chem, 2011) come the findings set out here.

SMILES strings stand for the structures. ≈ marks a conversion by molar mass, not a printed value.

Series [1] relates to Staphylococcus aureus. The experiment in a line: Antibacterial activity against methicillin-resistant Staphylococcus aureus by agar dilution method. Type of series: functional. Put shortly:
(§1)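 MIC by CLSI agar dilution on Mueller-Hinton agar for S. aureus (MSSA, MRSA) and Enterococcus faecium (VRE).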

In series [2] the test system is Staphylococcus aureus. Kind of series: Antibacterial activity against methicillin-susceptible Staphylococcus aureus by agar dilution method. Type of series: functional. Put shortly:
as §1

The subject of another series is Enterococcus. Kind of series: Antibacterial activity against vancomycin-resistant Enterococcus by agar dilution method. In kind it is functional. Put shortly: as §1
Series [3] relates to Staphylococcus aureus. Kind of series: Antibacterial activity against methicillin-susceptible Staphylococcus aureus Smith infected po dosed ICR mouse assessed as protection against mouse mortality administered 1 hr after infection measured up to 7 days. Type of series: functional. Put shortly: (§2)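 Male outbred ICR mice (4-week-old, 18-20 g) infected intraperitoneally with S. aureus Smith, 2.9 × 10⁷ CFU/mouse in 5% mucin. Compounds given orally or intravenously 1 h after infection, eight mice per group. Mortality followed for 7 days. ED50 taken as the dose protecting 50% of infected mice from death.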

Series [4] can be described thus: Aqueous solubility of compound in distilled water. Type of series: physicochemical. Summed up: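 Water added stepwise with repeated vortexing until solution turned transparent; solubility = amount dissolved divided by total distilled water volume in the final clear solution; triplicate, averaged.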
A short description of series [5]: Chemical stability of compound in distilled water assessed as compound remaining at 100 ug/ml after 8 hrs. In kind it is physicochemical.
A short description of series [6]: Chemical stability of compound in distilled water assessed as compound remaining at pH 3 at 100 ug/ml after 8 hrs. In kind it is physicochemical. Particulars: buffer, pH 3, 8 h.
Series [7] can be described thus: Chemical stability of compound in distilled water assessed as compound remaining at pH 5 at 100 ug/ml after 8 hrs. In kind it is physicochemical. Particulars: buffer, pH 5, 8 h.
The nature of series [8]: Chemical stability of compound in distilled water assessed as compound remaining at pH 7 at 100 ug/ml after 8 hrs. Type of series: physicochemical. Particulars: buffer, pH 7, 8 h.
For the next series, the system named is Haemophilus influenzae. Kind of series: Antibacterial activity against Haemophilus influenzae by agar dilution method. In kind it is functional. Summed up:
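CLSI agar dilution; Haemophilus test medium used for H. influenzae; read-out MIC.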

The subject of series [9] is Staphylococcus aureus. Kind of series: Antibacterial activity against methicillin-resistant Staphylococcus aureus Smith infected iv dosed ICR mouse assessed as protection against mouse mortality administered 1 hr after infection measured up to 7 days. Type of series: functional. Put shortly:
as §2

Series [10] has as its system Staphylococcus aureus. The experiment in a line: Antibacterial activity against methicillin-resistant Staphylococcus aureus Smith infected po dosed ICR mouse assessed as protection against mouse mortality administered 1 hr after infection measured up to 7 days. Type of series: functional. Put shortly: as §2
For series [11], the system named is Staphylococcus aureus. The experiment in a line: Antibacterial activity against methicillin-sensitive Staphylococcus aureus Smith infected iv dosed ICR mouse assessed as protection against mouse mortality administered 1 hr after infection measured up to 7 days. Type of series: functional. Put shortly: as §2
Series [12] relates to Staphylococcus aureus. The experiment in a line: Antibacterial activity against methicillin-sensitive Staphylococcus aureus Smith infected po dosed ICR mouse assessed as protection against mouse mortality administered 1 hr after infection measured up to 7 days. In kind it is functional. Put shortly:
as §2

The nature of series [13]: Half life in ICR mouse at 10 mg/kg, iv by LC/MS/MS analysis. In kind it is ADME, organism-based. Set-up: dose 10 mg/kg, route intravenous. The following applies: in vivo. Put shortly:
(§3)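 Single 10 mg/kg dose given orally by feeding tube or iv via tail vein to male ICR mice (4-week-old, 18-20 g). Plasma acidified with 1 N HCl, stored at -70 °C, analysed by LC/MS/MS. Parameters from mean plasma concentrations. For prodrug dosing, values are based on the active parent detected.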

Series [14] can be described thus: AUC in ICR mouse at 10 mg/kg, iv by LC/MS/MS analysis. In kind it is ADME, organism-based. On the set-up: dose 10 mg/kg, route intravenous. Particulars: plasma. Put shortly:
as §3

A short description of series [15]: Clearance in ICR mouse at 10 mg/kg, iv by LC/MS/MS analysis. Particulars: in vivo. Set-up: dose 10 mg/kg, route intravenous. In kind it is ADME, organism-based. Summed up:
as §3

Series [16] in a line: Volume of distribution at steady state in ICR mouse at 10 mg/kg, iv by LC/MS/MS analysis. In kind it is ADME, organism-based. On the set-up: dose 10 mg/kg, route intravenous. The following applies: in vivo, read-out: Vdss. Put shortly: as §3
Series [17] is described as follows: Half life in ICR mouse at 10 mg/kg, po by LC/MS/MS analysis. In kind it is ADME, organism-based. Set-up: dose 10 mg/kg, route oral. Particulars: in vivo. Put shortly: as §3
Series [18] can be described thus: AUC in ICR mouse at 10 mg/kg, po by LC/MS/MS analysis. Type of series: ADME, organism-based. Set-up: dose 10 mg/kg, route oral. Particulars: plasma. Put shortly: as §3
A short description of series [19]: Tmax in ICR mouse at 10 mg/kg, po by LC/MS/MS analysis. Type of series: ADME, organism-based. Set-up: dose 10 mg/kg, route oral. Particulars: in vivo. Put shortly: as §3
Series [20] in a line: Cmax in ICR mouse at 10 mg/kg, po by LC/MS/MS analysis. Type of series: ADME, organism-based. On the set-up: dose 10 mg/kg, route oral. The following applies: in vivo. Summed up:
as §3

Series [21] in a line: Oral bioavailability in ICR mouse at 10 mg/kg by LC/MS/MS analysis. Type of series: ADME, organism-based. Particulars: in vivo. Put shortly:
as §3

On to `Cn1nnc(-c2ccc(-c3ccc(N4C[C@H](CNC(=O)CO)OC4=O)cc3F)cn2)n1`, for which the MIC with Staphylococcus aureus [1] was determined as 1 µg/mL (≈ 2.34 µM); with Staphylococcus aureus [2] it was 1 µg/mL (≈ 2.34 µM); against Enterococcus, 0.25 µg/mL (≈ 0.585 µM). For the same molecule, the ED50 with Staphylococcus aureus [3] is greater than 30 mg/kg.

In the case of `C[C@H](N)C(=O)OC[C@H]1CN(c2ccc(-c3ccc(-c4nnn(C)n4)nc3)c(F)c2)C(=O)O1.O=C(O)C(F)(F)F`, in [4], the solubility was greater than 50 mg/mL. Also, the Stability worked out at 90.7% in series [5], 97% in series [6], 87.8% in [7] and 6.3% in series [8].

In series [4], `Cn1nnc(-c2ccc(-c3ccc(N4C[C@H](COC(=O)CCN)OC4=O)cc3F)cn2)n1.O=C(O)C(F)(F)F` registered a solubility of 2.6 mg/mL. Moreover, the Stability in [5] worked out at 96.9%; in [6], 99.6%; in [7], 99.5%; in [8] it was 94.9%.

Molecule `C[C@H](N)C(=O)OC[C@H]1CN(c2ccc(-c3ccc(-c4nnn(C)n4)nc3)c(F)c2)C(=O)O1.Cl` had a solubility in series [4] greater than 50 mg/mL. Further, the Stability was 92.3% in series [5], 98% in [6], 88.1% in [7] and 7.5% in series [8].

In the case of `CN(C)CC1CN(c2ccc(-c3ccc(-c4nnn(C)n4)nc3)c(F)c2)C(=O)O1` (single isomer, unassigned), the MIC in the series on Staphylococcus aureus [1] stood at 8 µg/mL (≈ 20.1 µM); in the series on Staphylococcus aureus [2], 4 µg/mL (≈ 10.1 µM).

With `Cn1nnc(-c2ccc(-c3ccc(N4C[C@H](CF)OC4=O)cc3F)cn2)n1`, the MIC in the series on Staphylococcus aureus [1] worked out at 1 µg/mL (≈ 2.69 µM); in the series with Staphylococcus aureus [2] it was 1 µg/mL (≈ 2.69 µM); with Enterococcus it was 1 µg/mL (≈ 2.69 µM); in the series with Haemophilus influenzae it was 64 µg/mL (≈ 172 µM).

Regarding `Cn1nnc(-c2ccc(-c3ccc(N4C[C@H](Cn5nccn5)OC4=O)cc3F)cn2)n1`, the MIC in the series with Staphylococcus aureus [1], against Staphylococcus aureus [2] and in the series with Enterococcus was 16 µg/mL (≈ 38 µM) throughout.

With `Cc1nnc(-c2ccc(-c3ccc(N4C[C@H](CO)OC4=O)cc3F)cn2)o1`, the MIC against Staphylococcus aureus [1] was 0.5 µg/mL (≈ 1.35 µM); with Staphylococcus aureus [2] it was 0.5 µg/mL (≈ 1.35 µM); in the series with Enterococcus, 0.5 µg/mL (≈ 1.35 µM); in the series on Haemophilus influenzae, 4 µg/mL (≈ 10.8 µM). Besides, in the series on Staphylococcus aureus [3], the ED50 was 4.2 mg/kg.

As to `Cn1nnc(-c2ccc(-c3ccc(N4C[C@H](Cn5cncn5)OC4=O)cc3F)cn2)n1`, the MIC against Staphylococcus aureus [1] came to 2 µg/mL (≈ 4.75 µM); with Staphylococcus aureus [2] it was 2 µg/mL (≈ 4.75 µM); against Enterococcus it was 1 µg/mL (≈ 2.37 µM). The ED50 in the series on Staphylococcus aureus [3] is greater than 30 mg/kg.

In the case of `Cc1nnc(-c2ccc(-c3ccc(N4C[C@H](COc5ccon5)OC4=O)cc3F)cn2)o1`, the MIC was 1 µg/mL (≈ 2.29 µM) against Staphylococcus aureus [1], 1 µg/mL (≈ 2.29 µM) in the series on Staphylococcus aureus [2], 0.5 µg/mL (≈ 1.14 µM) against Enterococcus and greater than 16 µg/mL in the series with Haemophilus influenzae. Further, in the series with Staphylococcus aureus [3], the ED50 came to 6.5 mg/kg.

Regarding `Cc1nnc(-c2ccc(-c3ccc(N4C[C@H](Cn5ccnn5)OC4=O)cc3F)cn2)o1`, the MIC against Staphylococcus aureus [1] came out at 0.25 µg/mL (≈ 0.593 µM); against Staphylococcus aureus [2], 0.25 µg/mL (≈ 0.593 µM); against Enterococcus, 0.125 µg/mL (≈ 0.297 µM); against Haemophilus influenzae, 2 µg/mL (≈ 4.75 µM). Also, the ED50 in the series on Staphylococcus aureus [3] was greater than 30 mg/kg.

Turning to `CC(=O)NC[C@H]1CN(c2ccc(N3CCOCC3)c(F)c2)C(=O)O1` [LINEZOLID], the MIC worked out at 1 µg/mL (≈ 2.96 µM) against Enterococcus and 8 µg/mL (≈ 23.7 µM) in the series with Haemophilus influenzae. In addition, the ED50 in the series with Staphylococcus aureus [3] worked out at 9.4 mg/kg; in the series on Staphylococcus aureus [9], 12.9 mg/kg; in the series on Staphylococcus aureus [10], 15.6 mg/kg; in the series on Staphylococcus aureus [11], 29.1 mg/kg; with Staphylococcus aureus [12] it was 21.4 mg/kg.

For the molecule `Cn1nnc(-c2ccc(-c3ccc(N4C[C@H](CO)OC4=O)cc3F)cn2)n1` [TEDIZOLID], the MIC against Staphylococcus aureus [1] came to 0.5 µg/mL (≈ 1.35 µM); with Staphylococcus aureus [2], 0.5 µg/mL (≈ 1.35 µM); in the series on Enterococcus, 0.125 µg/mL (≈ 0.338 µM); in the series on Haemophilus influenzae, 4 µg/mL (≈ 10.8 µM). Besides, the ED50 with Staphylococcus aureus [3] is 8.8 mg/kg. In addition, the values for the half-life in [13] and in [17] were 3.49 h and 3.12 h, respectively. Moreover, the results for the AUC in series [14] and in series [18] were 103000 ng·h/mL and 49800 ng·h/mL, respectively. The clearance in [15] worked out at 1.61 mL/min/kg. Further, the Vd in series [16] was 0.512 L/kg. Moreover, the Tmax in series [19] was 2 h. The molecule further returned a Cmax in series [20] of 4620 ng/mL. In series [21], the bioavailability was found to be 48.5%.

As to `CC(C)[C@H](N)C(=O)OC[C@H]1CN(c2ccc(-c3ccc(-c4nnn(C)n4)nc3)c(F)c2)C(=O)O1.Cl`, the Stability in series [5] came out at 99.9%; in series [6], 99.9%; in [7], 97.7%; in [8] it was 60.9%.
